Active and inactive are the calls of the source.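 The calls were made as follows, unless noted: active = viability at or below 10% of carrier control in both of two separate runs; inconclusive = viability at or below 10% in only one of the two runs; inactive = the rest.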
Columns and labels:
[1] = Her2 expression decrease, cell viability multiplex – SKBR3 breast tumor cells, AlphaScreen, ATP viability, primary screen (AID 461;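 active = Her2 level under about 52% in both replicate screens, with viability over 70% of control, limit read from the data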;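 as to Her2 level: lower value means less Her2 protein in the cells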;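 as to viability: percent of carrier control wells set as 100% viability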); details: SKBR3 Her2 protein level, 18-24 h, measured here: SKBR3 viability, ATP luminescence, at 10 µM
[2] = biological target: Receptor tyrosine-protein kinase erbB-2 (Homo sapiens) (UniProt P04626); test: as above; details: 18-24 h, at 10 µM, stronger effect = lower value
Receptor tyrosine-protein kinase erbB-2 (Homo sapiens), sequence (P04626 whole entry, looked up): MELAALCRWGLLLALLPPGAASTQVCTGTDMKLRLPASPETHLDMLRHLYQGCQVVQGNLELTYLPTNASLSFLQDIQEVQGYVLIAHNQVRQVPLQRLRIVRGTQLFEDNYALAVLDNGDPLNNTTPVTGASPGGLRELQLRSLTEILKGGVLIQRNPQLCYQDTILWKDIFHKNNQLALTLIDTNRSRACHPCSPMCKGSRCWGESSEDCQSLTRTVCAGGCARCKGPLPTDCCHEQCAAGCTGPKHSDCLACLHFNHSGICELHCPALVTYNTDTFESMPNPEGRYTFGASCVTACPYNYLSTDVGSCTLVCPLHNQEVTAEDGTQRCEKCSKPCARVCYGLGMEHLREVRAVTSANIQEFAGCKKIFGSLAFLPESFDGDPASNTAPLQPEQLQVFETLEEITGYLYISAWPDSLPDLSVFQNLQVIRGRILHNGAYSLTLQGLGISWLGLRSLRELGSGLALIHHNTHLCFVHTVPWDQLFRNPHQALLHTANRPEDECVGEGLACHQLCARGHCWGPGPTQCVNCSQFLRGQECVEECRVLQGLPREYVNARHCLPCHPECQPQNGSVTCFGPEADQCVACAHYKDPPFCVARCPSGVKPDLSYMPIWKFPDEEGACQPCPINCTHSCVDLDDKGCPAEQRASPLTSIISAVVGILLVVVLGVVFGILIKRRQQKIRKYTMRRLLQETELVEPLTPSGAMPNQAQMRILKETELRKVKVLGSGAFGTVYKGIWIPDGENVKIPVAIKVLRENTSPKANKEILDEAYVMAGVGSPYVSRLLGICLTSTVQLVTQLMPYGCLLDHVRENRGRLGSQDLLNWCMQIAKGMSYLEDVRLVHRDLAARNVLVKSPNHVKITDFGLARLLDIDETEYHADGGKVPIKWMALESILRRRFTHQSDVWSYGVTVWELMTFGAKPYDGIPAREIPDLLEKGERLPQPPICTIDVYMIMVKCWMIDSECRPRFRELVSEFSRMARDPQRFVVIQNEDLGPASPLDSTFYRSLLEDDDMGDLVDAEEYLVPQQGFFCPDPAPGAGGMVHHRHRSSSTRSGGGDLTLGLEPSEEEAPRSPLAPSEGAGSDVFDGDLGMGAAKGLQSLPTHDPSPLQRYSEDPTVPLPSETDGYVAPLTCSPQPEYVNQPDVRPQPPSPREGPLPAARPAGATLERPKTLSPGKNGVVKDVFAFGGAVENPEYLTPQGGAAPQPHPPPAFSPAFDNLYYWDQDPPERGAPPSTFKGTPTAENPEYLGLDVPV

[3] = reduced viability of SK-BR-3 breast cancer cells – cell-based, 24 h, human, pilot screen (AID 572); details: SK-BR-3 viability, CellTiter-Glo luminescence, at 10 µM, stronger effect = lower value;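 also: compound exposure lasted between 18 and 24 h rather than exactly 24 h; 100% = carrier-treated control wells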
[4] = HUVEC growth inhibition – cell-based, human, primary screen (AID 575;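 active = viability at or below 30% in both replicate assays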;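 also: 100% = median of untreated cell wells with 0.1% DMSO on each plate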); details: HUVEC proliferation, CellTiter-Glo luminescence, 72 h; at 10 µM; stronger effect = lower value
In short: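 Test system: primary human umbilical vein endothelial cells. Quantity: 1250 cells/well. Compound: single 10 µM dose, 0.1% DMSO, from 5x medium stock. Timing: 72 h treatment at 37 °C. Detection: ATP-based CellTiter-Glo luminescent read. Benchmarks: vehicle and MePR control wells. Format: 384-well plates coated with collagen.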

[5] = H69AR cell proliferation blockers – human, duplicate replicates, primary screen (AID 580;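 active = viability at or under a set limit in both replicates, limit being median viability minus 3 SD, cut at about 48% in these data, passing the limit was not always enough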;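 also: 100% = mean luminescence of untreated wells and 0% = no signal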); details: H69AR lung tumor cells viability, ATP luminescence, 72 h; at 10 µM; stronger effect = lower value
[6] = MRP1 drug-resistance reversers in H69AR cells – cell-based, doxorubicin co-treatment, pilot screen (AID 601;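 active = viability loss from added drug above about 55%, and viability with drug at most 40%, in both replicates, limit read from the data, passing the limit was not always enough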); details: CellTiter-Glo, 72 h, at 10 µM; for differential viability (reversal): stronger effect = higher value
[7] = yeast transport mutant growth inhibition pilot in 384-well plates, post-Golgi transport modulator project (AID 636; in the data active = inhibition above about 31%); details: absorbance 615 nm, about 18 h, stronger effect = higher value
[8] = growth suppression of yeast trafficking mutant, preliminary HTS, modulators of trafficking downstream of Golgi apparatus project, 1536-format plate, OD 615 nm (AID 637; in the data active = inhibition above about 30%); details: yeast transport mutant growth, absorbance 615 nm, 18 h; stronger effect = higher value
[9] = H69AR cells + 2 uM doxorubicin, measured here: viability with 2 uM doxorubicin, stronger effect = lower value
[10] = H69AR cells, compound alone cytotoxicity

Structure (SMILES) | viability [1] | Her2 level [2] | viability [3] | viability [4] | viability [5] | differential viability (reversal) ([6]; H69AR cells + 2 uM doxorubicin) | viability [6, 9] | viability [6, 10] | inhibition [7] | inhibition [8]
CCn1c(=O)cc(OCC(=O)Nc2cc(C)ccn2)c2ccccc21 | 80% | 77% (inactive) | 80% (inactive) | 73.9% (inactive) | 86.4% (inactive) | -3.33% (inactive) | 89.7% | 86.4% | -2.89% (inactive) | -0.55% (inactive)
CCOC(=O)C(CCc1nnc(N)s1)C(=O)OCC | 87.5% | 89% (inactive) | 87.5% (inactive) | 110% (inactive) | 108% (inactive) | 12.8% (inactive) | 95.2% | 108% | -4.53% (inactive) | -0.48% (inactive)
COc1cccc(CNC(=O)C2CCN(c3cnccn3)CC2)c1 | 87.5% | 118% (inactive) | 87.5% (inactive) | 88.4% (inactive) | 96.2% (inactive) | 8.93% (inactive) | 87.3% | 96.2% | -4.67% (inactive) | 16.8% (inactive)
Cc1[nH]c(=O)[nH]c(=O)c1S(=O)(=O)N1c2ccc(F)cc2CCC1C (stereo not given) | 97.5% | 90% (inactive) | 97.5% (inactive) | 100% (inactive) | 95.7% (inactive) | -3.9% (inactive) | 99.6% | 95.7% | -6.97% (inactive) | 3.17% (inactive)
COc1ccccc1N1CCN(C(=O)C(Cc2ccccc2)NC(=O)C2CCCCC2)CC1 (stereo not given) | 73.5% | 85.5% (inactive) | 73.5% (inactive) | 74.8% (inactive) | 90.6% (inactive) | 3.88% (inactive) | 86.7% | 90.6% | -5.84% (inactive) | -2.62% (inactive)
Cc1nn(-c2ccc(F)cc2)c(C)c1NS(=O)(=O)c1ccc(Cl)cc1 | 106% | 85% (inactive) | 106% (inactive) | 90.9% (inactive) | 77% (inactive) | -5.18% (inactive) | 82.2% | 77% | -8.27% (inactive) | -2.79% (inactive)
N#Cc1c(NC(NC(=O)c2ccco2)C(=O)c2ccccc2)sc2c1CCCC2 (stereo not given) | 86.5% | 73.5% (inactive) | 86.5% (inactive) | 70.7% (inactive) | 86.4% (inactive) | -6.42% (inactive) | 92.8% | 86.4% | 80.4% (active) | 18% (inactive)
O=C(NCC(c1cccnc1)N1CCOCC1)c1cccs1 (stereo not given) | 101% | 75.5% (inactive) | 101% (inactive) | 89.6% (inactive) | 92.5% (inactive) | -0.595% (inactive) | 93.1% | 92.5% | -2.24% (inactive) | 11.2% (inactive)
NC1=NC(c2ccc(Cl)cc2)n2c(nc3ccccc32)N1 (stereo not given) | 96% | 86% (inactive) | 96% (inactive) | 84.9% (inactive) | 78.4% (inactive) | -10.8% (inactive) | 89.3% | 78.4% | -5.13% (inactive) | -0.73% (inactive)
Cc1c(C(=O)O)sc2nc3n(c(=O)c12)CCC(C)CC3 (stereo not given) | 93% | 87% (inactive) | 93% (inactive) | 82.2% (inactive) | 88.2% (inactive) | 5.25% (inactive) | 83% | 88.2% | -0.53% (inactive) | 8.69% (inactive)
O=C(Nc1ccc2oc(-c3ccncc3)nc2c1)c1cccs1 | 96% | 112% (inactive) | 96% (inactive) | 88.9% (inactive) | 79.6% (inactive) | 0.7% (inactive) | 78.9% | 79.6% | -2.76% (inactive) | 2.3% (inactive)
COc1c(Br)cc2c(C)c(C(=O)O)oc2c1Br | 104% | 102% (inactive) | 104% (inactive) | 84.2% (inactive) | 94.2% (inactive) | 4.95% (inactive) | 89.3% | 94.2% | 1.82% (inactive) | -4.59% (inactive)
O=C(NCCCN1CCN(CCCNC(=O)c2ccc(F)cc2)CC1)c1ccc(F)cc1 | 92.5% | 98% (inactive) | 92.5% (inactive) | 89.9% (inactive) | 94.6% (inactive) | 4.58% (inactive) | 90% | 94.6% | -4.67% (inactive) | 0.81% (inactive)
Cn1c(=O)c2c(nc(CN3CCCCC3)n2CCc2ccccc2)n(C)c1=O | 87% | 107% (inactive) | 87% (inactive) | 111% (inactive) | 91.9% (inactive) | -1.94% (inactive) | 93.9% | 91.9% | 2.27% (inactive) | 13.8% (inactive)
CCOC(=O)c1ccc(S(=O)(=O)NC2CCCCCCC2)n1C | 113% | 70% (inactive) | 113% (inactive) | 86.9% (inactive) | 104% (inactive) | -3.18% (inactive) | 107% | 104% | -1.49% (inactive) | 1.11% (inactive)
COc1ccc(C2c3c(-c4ccccc4O)n[nH]c3C(=O)N2CCc2ccc(OC)c(OC)c2)cc1 (stereo not given) | 112% | 95.5% (inactive) | 112% (inactive) | 60.3% (inactive) | 68.5% (inactive) | 57.9% (active) | 10.6% | 68.5% | -2.89% (inactive) | 6.94% (inactive)

Structure (SMILES) | viability [1] | Her2 level [2] | viability [3] | viability [4] | viability [5] | differential viability (reversal) ([6]; H69AR cells + 2 uM doxorubicin) | viability [6, 9] | viability [6, 10] | inhibition [7] | inhibition [8]
COc1ccc(C2=NOC(C(=O)NC3CCCCC3)C2)cc1OC (stereo not given) | 97.5% | 92% (inactive) | 97.5% (inactive) | 106% (inactive) | 95.9% (inactive) | 11.2% (inactive) | 84.8% | 95.9% | -9.04% (inactive) | 0.95% (inactive)
Cn1c(=O)n(CC(=O)OCc2ccccc2)c(=O)c2c1nc1n2CCCN1C1CCCCC1 | 81% | 86% (inactive) | 81% (inactive) | 96.4% (inactive) | 78.7% (inactive) | 32.8% (inactive) | 45.9% | 78.7% | -6.35% (inactive) | -0.16% (inactive)
O=C(CCS(=O)(=O)c1cccc2nsnc12)N1CCN(Cc2ccc3c(c2)OCO3)CC1 | 90.5% | 99% (inactive) | 90.5% (inactive) | 92.7% (inactive) | 94.4% (inactive) | -9.25% (inactive) | 104% | 94.4% | -6.71% (inactive) | -5.87% (inactive)
CCn1c(SCC(=O)NCc2ccco2)nc2c(c1=O)SC(C)C2 (stereo not given) | 95% | 91% (inactive) | 95% (inactive) | 103% (inactive) | 91.3% (inactive) | -0.41% (inactive) | 91.7% | 91.3% | -4.4% (inactive) | -0.98% (inactive)
COC(=O)c1cc(=O)nc2sc(-c3cccs3)nn12 | 115% | 85% (inactive) | 115% (inactive) | 84% (inactive) | 93.4% (inactive) | 8.2% (inactive) | 85.2% | 93.4% | -4.86% (inactive) | 5.24% (inactive)
O=C(CCOc1ccccc1)NCc1ccccc1 | 122% | 102% (inactive) | 122% (inactive) | 89.9% (inactive) | 89.6% (inactive) | -0.41% (inactive) | 90% | 89.6% | 4.03% (inactive) | 28.9% (inactive)
CCN1CCN(S(=O)(=O)c2ccc(S(=O)(=O)N(CC)Cc3ccccc3)cc2)CC1 | 98% | 94% (inactive) | 98% (inactive) | 82.1% (inactive) | 91.9% (inactive) | -7.05% (inactive) | 99% | 91.9% | -4.27% (inactive) | -1.13% (inactive)
CC(=O)c1cnc2cc(-c3ccccc3)nn2c1C | 91.5% | 110% (inactive) | 91.5% (inactive) | 91.4% (inactive) | 103% (inactive) | 19.5% (inactive) | 83.1% | 103% | 0% (inactive) | -10.7% (inactive)
CC(C)OC(=O)CSc1nc2cccnc2n1C1CCCCC1 | 124% | 93.5% (inactive) | 124% (inactive) | 112% (inactive) | 95.3% (inactive) | 5.92% (inactive) | 89.4% | 95.3% | -5.33% (inactive) | 3.44% (inactive)
O=C(NCCC1=CCCCC1)C1CCN(C(=O)Nc2ccccc2)CC1 | 106% | 128% (inactive) | 106% (inactive) | 91.3% (inactive) | 101% (inactive) | 5.69% (inactive) | 95.7% | 101% | -2.21% (inactive) | -2.33% (inactive)
CCC(C)Nc1nc2c(c(=O)n(C)c(=O)n2C)n1Cc1ccc(F)cc1 (stereo not given) | 90.5% | 86.5% (inactive) | 90.5% (inactive) | 88.6% (inactive) | 83.3% (inactive) | -14.3% (inactive) | 97.6% | 83.3% | -5.27% (inactive) | 5.08% (inactive)
Cc1ccc(O)c(C(CC(=O)N2CCCC2)c2ccccc2)c1 (stereo not given) | 89% | 101% (inactive) | 89% (inactive) | 92.4% (inactive) | 94.8% (inactive) | 12.3% (inactive) | 82.5% | 94.8% | -0.38% (inactive) | -6.83% (inactive)
O=S(=O)(Nc1ccn(-c2ccccc2)n1)c1ccc(Br)cc1 | 89% | 86.5% (inactive) | 89% (inactive) | 85.7% (inactive) | 87.5% (inactive) | -6.15% (inactive) | 93.7% | 87.5% | -3.77% (inactive) | 0.16% (inactive)
CC(=O)Nc1ccc(OC(=O)c2cccnc2)cc1 | 111% | 116% (inactive) | 111% (inactive) | 116% (inactive) | 99.9% (inactive) | 15.1% (inactive) | 84.9% | 99.9% | -7.57% (inactive) | -3.17% (inactive)
CCSc1cc(C2C(C(=O)OC)=C(C)NC3=C2C(=O)CCC3)c(C)o1 (stereo not given) | 79% | 90% (inactive) | 79% (inactive) | 109% (inactive) | 84.5% (inactive) | 5.68% (inactive) | 78.8% | 84.5% | -6.8% (inactive) | 3.93% (inactive)
O=C(C1CCC(N2C(=O)C3CC=CCC3C2=O)CC1)N1CCCCC1 (stereo not given) | 75.5% | 113% (inactive) | 75.5% (inactive) | 96.3% (inactive) | 91.8% (inactive) | 8.11% (inactive) | 83.7% | 91.8% | 0.64% (inactive) | -5.83% (inactive)
